Converted amounts (≈) assume the structure as drawn.
What was measured:
Leishmania mexicana [1] = experiment: Antileishmanial activity against Leishmania mexicana MNYC/BZ/62/M379 infected in C57BL/6 mouse peritoneal macrophages assessed as reduction in infection at 6.3 ug/ml after 72 hrs relative to control; type: functional; design: scale not given: the % may be the effect or the level left
Summary of the method: (§1)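 Mouse peritoneal macrophages were infected with promastigotes in supplemented DMEM on chamber slides for 24 h at 33 °C under 5% CO2. They were washed with HBSS and given serial drug dilutions for 72 h. Cells were then methanol-fixed and stained with 0.04% Giemsa for 35 min. At least 200 cells per sample were counted under oil immersion, and the value is the % decrease in infected macrophages versus untreated wells.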

Leishmania mexicana [2] = experiment: Antileishmanial activity against Leishmania mexicana MNYC/BZ/62/M379 infected in C57BL/6 mouse peritoneal macrophages assessed as reduction in infection at 12.5 ug/ml after 72 hrs relative to control; type: functional; design: scale not given: the % may be the effect or the level left; summary of the method: as §1
Vero = experiment: Cytotoxicity against african green monkey Vero cells after 72 hrs by cell-titer assay; type: cell-based; conditions: Chlorocebus sabaeus
Summary of the method: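 Vero cells (1000/well) in Eagle's MEM with Earle's salts, penicillin/streptomycin and 10% FBS were seeded with serial compound dilutions for 72 h at 37 °C under 5% CO2. CellTiter reagent was then added for 12-14 h, and absorbance was read at 490 nm.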

Leishmania donovani = experiment: Antileishmanial activity against Leishmania donovani MHOM/SD/62/1S-CL2D axenic amastigotes after 3 days by tetrazolium dye method; type: functional, organism-based; conditions: 72 h
Summary of the method: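 L. donovani amastigote-like parasites grown axenically were exposed to compounds for three days. Viability was read with the tetrazolium-based CellTiter reagent.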

[3] = Selectivity for Leishmania donovani MHOM/SD/62/1S-CL2D axenic amastigotes over african green monkey Vero cells
[4] = tested on: Trypanosoma brucei brucei; experiment: Antitrypanosomal activity against blood stream-form of Trypanosoma brucei brucei MITat1.2 after 72 hrs by MTT assay; type: functional, organism-based
Summary of the method: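 Late-log bloodstream-form T. b. brucei in HMI-9 were incubated with or without compound for 72 h at 37 °C under 5% CO2. MTT (25 µL of a 5 mg/mL stock) was added for 2 h, then 10% SDS in 50% aqueous DMF for 3-4 h. OD was read at 570 nm, and IC50 is 50% growth inhibition versus untreated control.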

Leishmania mexicana [5] = experiment: Antileishmanial activity against Leishmania mexicana MNYC/BZ/62/M379 infected in C57BL/6 mouse peritoneal macrophages assessed as reduction in infection at 3.1 ug/ml after 72 hrs relative to control; type: functional; design: scale not given: the % may be the effect or the level left; summary of the method: as §1
J774.A1 = experiment: Cytotoxicity against mouse J774A1 cells after 72 hrs by cell-titer assay; type: cell-based; conditions: J774.A1, 72 h
Summary of the method: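 J774 A.1 macrophages (5000/well) in DMEM with penicillin/streptomycin and 10% FBS were seeded with serial compound dilutions for 72 h at 37 °C under 5% CO2. Viability was read by CellTiter, with 12-14 h color development and absorbance at 490 nm.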

Leishmania mexicana [6] = experiment: Antileishmanial activity against Leishmania mexicana MNYC/BZ/62/M379 infected in C57BL/6 mouse peritoneal macrophages assessed as reduction in infection at 0.029 ug/ml after 72 hrs relative to control; type: functional; design: scale not given: the % may be the effect or the level left; summary of the method: as §1
Leishmania mexicana [7] = experiment: Antileishmanial activity against Leishmania mexicana MNYC/BZ/62/M379 infected in C57BL/6 mouse peritoneal macrophages assessed as reduction in infection at 0.014 ug/ml after 72 hrs relative to control; type: functional; design: scale not given: the % may be the effect or the level left; summary of the method: as §1
Leishmania mexicana [8] = experiment: Antileishmanial activity against Leishmania mexicana MNYC/BZ/62/M379 infected in C57BL/6 mouse peritoneal macrophages assessed as reduction in infection at 0.116 ug/ml after 72 hrs relative to control; type: functional; design: scale not given: the % may be the effect or the level left; summary of the method: as §1
Leishmania mexicana [9] = experiment: Antileishmanial activity against Leishmania mexicana MNYC/BZ/62/M379 infected in C57BL/6 mouse peritoneal macrophages assessed as reduction in infection at 25 ug/ml after 72 hrs relative to control; type: functional; design: scale not given: the % may be the effect or the level left; summary of the method: as §1
Leishmania mexicana [10] = experiment: Antileishmanial activity against Leishmania mexicana MNYC/BZ/62/M379 infected in C57BL/6 mouse peritoneal macrophages assessed as reduction in infection at 50 ug/ml after 72 hrs relative to control; type: functional; design: scale not given: the % may be the effect or the level left; summary of the method: as §1

| Structure (SMILES) | IC50 (Leishmania donovani) [µg/mL] | IC50 [4] [µg/mL] | Activity (Leishmania mexicana [1]) [%] | Activity (Leishmania mexicana [2]) [%] | IC50 (Vero) [µg/mL] | Ratio IC50 [3] | Activity (Leishmania mexicana [5]) [%] | IC50 (J774.A1) [µg/mL] | Activity (Leishmania mexicana [6]) [%] | Activity (Leishmania mexicana [7]) [%] | Activity (Leishmania mexicana [8]) [%] | Activity (Leishmania mexicana [9]) [%] | Activity (Leishmania mexicana [10]) [%] |
| --- | --- | --- | --- | --- | --- | --- | --- | --- | --- | --- | --- | --- | --- |
| COc1c(C)c(O)c(C)c(O)c1C(=O)/C=C/c1ccccc1 | 5 (≈ 16.8 µM) | 6.3 (≈ 21.1 µM) | 61 | 96 | 12.9 (≈ 43.2 µM) | 2.6 | 28 | 7.7 (≈ 25.8 µM) |  |  |  |  |  |
| COc1c(C)c(O)c(C)c(O)c1C(=O)/C=C/c1ccccc1O | 7.5 (≈ 23.9 µM) | 6.8 (≈ 21.6 µM) | 34 | 96 | 13.3 (≈ 42.3 µM) | 1.8 | 6 | 9.3 (≈ 29.6 µM) |  |  |  |  |  |
| C[C@@H]1[C@H](O)[C@@H](C)/C=C/C=C/C=C/C=C/C=C/C=C/C=C/[C@H](O[C@@H]2O[C@H](C)[C@@H](O)[C@H](N)[C@@H]2O)C[C@@H]2O[C@](O)(C[C@@H](O)C[C@@H](O)[C@H](O)CC[C@@H](O)C[C@@H](O)CC(=O)O[C@H]1C)C[C@H](O)[C@H]2C(=O)O [AMPHOTERICIN B] |  |  |  |  |  |  |  |  | 85 | 59 | 95 |  |  |

More lines, main results first:

| IC50 (Leishmania donovani) [µg/mL] | IC50 [4] [µg/mL] | Structure (SMILES) | Activity (Leishmania mexicana [1]) [%] | Activity (Leishmania mexicana [2]) [%] | IC50 (Vero) [µg/mL] | Ratio IC50 [3] | Activity (Leishmania mexicana [5]) [%] | IC50 (J774.A1) [µg/mL] | Activity (Leishmania mexicana [6]) [%] | Activity (Leishmania mexicana [7]) [%] | Activity (Leishmania mexicana [8]) [%] | Activity (Leishmania mexicana [9]) [%] | Activity (Leishmania mexicana [10]) [%] |
| --- | --- | --- | --- | --- | --- | --- | --- | --- | --- | --- | --- | --- | --- |
| 7.5 (≈ 24.2 µM) | 21.6 (≈ 69.6 µM) | COC1=C(C)C(=O)C(C)(C)C(=O)/C1=C1\C=Cc2ccccc2O1 [DALRUBONE] | 1 | 41 | 44.5 (≈ 143 µM) | 5.9 |  | 30.1 (≈ 97 µM) |  |  |  | 97 |  |
| > 100 | 28.9 (≈ 102 µM) | Cc1c(O)c(C)c2c(c1O)C(=O)C[C@@H](c1ccccc1)O2 [DEMETHOXYMATTEUCINOL] |  |  | > 50 |  |  | > 50 |  |  |  |  |  |
| 25 (≈ 86.7 µM) | 25 (≈ 86.7 µM) | O=C1C[C@@H](c2ccc(O)c(O)c2)Oc2cc(O)cc(O)c21 [ERIODICTYOL] |  | 30 | 36.5 (≈ 127 µM) |  |  | 32.8 (≈ 114 µM) |  |  |  | 55 | 76 |
| 1.4 (≈ 4.11 µM) | 0.007 (≈ 0.0206 µM) | N=C(N)c1ccc(OCCCCCOc2ccc(C(=N)N)cc2)cc1 [PENTAMIDINE] |  |  | > 50 |  |  | 12.9 (≈ 37.9 µM) |  |  |  |  |  |
|  | 0.193 (≈ 0.149 µM) | Cc1ccc(C(=O)Nc2ccc(S(=O)(=O)O)c3cc(S(=O)(=O)O)cc(S(=O)(=O)O)c23)cc1NC(=O)c1cccc(NC(=O)Nc2cccc(C(=O)Nc3cc(C(=O)Nc4ccc(S(=O)(=O)O)c5cc(S(=O)(=O)O)cc(S(=O)(=O)O)c45)ccc3C)c2)c1 [SURAMIN] |  |  |  |  |  |  |  |  |  |  |  |
